We go through 31 molecules from ChEMBL document CHEMBL1158500, “Synthesis and biological evaluation of new potential inhibitors of N-acylethanolamine hydrolyzing acid amidase” (Bioorg Med Chem Lett, 2010).

Calls of active or inactive are those of the source. The calls are words filed in the database; no cut-off is given here.

In experiment [1] the target is T1, N-acylethanolamine-hydrolyzing acid amidase (Homo sapiens) (UniProt Q02083).
T1 sequence (whole entry): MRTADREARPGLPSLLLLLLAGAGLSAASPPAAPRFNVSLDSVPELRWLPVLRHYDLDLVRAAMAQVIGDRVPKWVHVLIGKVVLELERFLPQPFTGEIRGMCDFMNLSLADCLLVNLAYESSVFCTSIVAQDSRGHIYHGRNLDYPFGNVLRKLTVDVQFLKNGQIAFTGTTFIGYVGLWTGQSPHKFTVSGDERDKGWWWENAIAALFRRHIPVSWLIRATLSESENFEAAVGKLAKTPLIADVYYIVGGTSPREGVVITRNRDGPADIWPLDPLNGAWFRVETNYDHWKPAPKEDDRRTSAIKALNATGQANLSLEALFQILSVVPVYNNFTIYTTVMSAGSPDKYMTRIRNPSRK
Nature of the experiment: Inhibition of human recombinant NAAA expressed in human HEK293 cells assessed as conversion of [1,2-14C]palmitoylethanolamine to [1,2-14C]ethanolamine at 50 uM by liquid scintillation counting. The class given is cell-based.

In experiment [2] the target is T2, N-acylethanolamine-hydrolyzing acid amidase (Homo sapiens, UniProt Q02083).
T2 sequence (Q02083 whole entry): T1 sequence (whole entry)
Nature of the experiment: Inhibition of NAAA.

Experiment [3] addresses T3, Fatty-acid amide hydrolase 1 (Homo sapiens) (UniProt O00519).
T3 sequence (whole entry): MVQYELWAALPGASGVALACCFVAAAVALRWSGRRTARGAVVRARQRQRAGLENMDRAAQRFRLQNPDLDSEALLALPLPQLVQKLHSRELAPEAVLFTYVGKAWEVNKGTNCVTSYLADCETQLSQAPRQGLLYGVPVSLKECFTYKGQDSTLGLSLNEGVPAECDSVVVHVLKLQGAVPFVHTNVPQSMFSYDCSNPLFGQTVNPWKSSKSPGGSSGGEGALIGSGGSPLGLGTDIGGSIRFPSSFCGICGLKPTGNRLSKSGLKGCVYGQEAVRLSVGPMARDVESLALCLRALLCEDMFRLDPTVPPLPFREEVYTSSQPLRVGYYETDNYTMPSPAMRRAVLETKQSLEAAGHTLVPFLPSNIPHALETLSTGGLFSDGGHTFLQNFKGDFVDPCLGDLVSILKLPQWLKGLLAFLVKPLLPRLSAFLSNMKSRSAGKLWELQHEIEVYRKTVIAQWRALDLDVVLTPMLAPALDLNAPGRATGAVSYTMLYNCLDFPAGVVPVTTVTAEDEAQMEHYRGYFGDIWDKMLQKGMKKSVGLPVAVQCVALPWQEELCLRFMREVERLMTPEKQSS
Description: Inhibition of FAAH up to 50 uM.

In experiment [4] the target is T1, N-acylethanolamine-hydrolyzing acid amidase (Homo sapiens). Nature of the experiment: Inhibition of NAAH in human intact HEK293 assessed as N-palmitoylethanolamine level by LC-APCI-MS analysis. The class given is cell-based. The gist of the method: (§1)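 Intact HEK-NAAA cells (HEK-293 stably overexpressing human NAAA) were treated. Cellular PEA, AEA, OEA and 2-arachidonoylglycerol were quantified by isotope-dilution liquid chromatography–mass spectrometry and expressed as pmol/mg lipid.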

The target of experiment [5] is Transient receptor potential cation channel subfamily V member 1 (Homo sapiens) (UniProt Q8NER1). Nature of the experiment: Inhibition of human TRPV1 expressed in HEK293 cells up to 50 uM. Format: cell-based.
For experiment [6], the target named is T3, Fatty-acid amide hydrolase 1 (Homo sapiens). Nature of the experiment: Inhibition of FAAH in human intact HEK293 assessed as anandamide level by LC-APCI-MS analysis. Format: cell-based. The gist of the method: as §1
The target in experiment [7] is Cannabinoid receptor 1 (Homo sapiens) (UniProt P21554). Nature of the experiment: Inhibition of CB1 receptor in intact human HEK293 cells assessed as 2-arachidonoylglycerol level by LC-APCI-MS analysis. Format: cell-based. The gist of the method:
as §1

Experiment [8] shares this target. Nature of the experiment: Displacement of [3H]CP-55940 from human recombinant CB1 receptor expressed in HEK293 cells up to 50 uM after 90 mins. The class given is cell-based.
The target of experiment [9] is T1, N-acylethanolamine-hydrolyzing acid amidase (Homo sapiens). Nature of the experiment: Competitive inhibition of human recombinant NAAA expressed in human HEK293 cells assessed as conversion of [1,2-14C]palmitoylethanolamine to [1,2-14C]ethanolamine by Lineweaver-Burke plot analysis. Format: cell-based.
Experiment [10] addresses Peroxisome proliferator-activated receptor (Homo sapiens) (UniProt P37231+Q07869+Q03181). Description: Inhibition of PPAR in intact human HEK293 cells assessed as N-oleoylethanolamine level by LC-APCI-MS analysis. The class given is cell-based. Put shortly:
as §1

In experiment [11] the target is Cannabinoid receptor 2 (Homo sapiens) (UniProt P34972). Nature of the experiment: Displacement of [3H]CP-55940 from human recombinant CB2 receptor expressed in HEK293 cells up to 50 uM after 90 mins. Format: cell-based. In general terms: In a radioligand displacement assay an active substance lowers the binding of a labelled ligand.
Experiment [12] deals with T2, N-acylethanolamine-hydrolyzing acid amidase. Nature of the experiment: Inhibition of human recombinant NAAA expressed in human HEK293 cells assessed as conversion of [1,2-14C]palmitoylethanolamine to [1,2-14C]ethanolamine by liquid scintillation counting.

One may read the inhibition as the share of the control response that was lost under treatment. Usually IC50 stands for the midpoint of a concentration-inhibition curve.

Consider `CCCCCCCCCCCCCCCC(=O)Nc1ccc([N+](=O)[O-])cc1`, for which the inhibition in experiment [1] turned out to be 15%.

In the case of `CCCCCCCCCCCCCCC(=O)OC1CCC1`, in [1], the inhibition worked out at 29%.

Take `CCCCCCCCCCCCCCCCOC(=O)c1ccc([N+](=O)[O-])cc1`: the inhibition in [1] came out at 26%.

Regarding `CCCCCCCCCCCCCCCC(=O)Oc1ccc(OC)cc1`, the inhibition result in [1] was “inactive”.

As for `CCCCCCCCCCCCCCCCOC(=O)NC1CCCCC1`, in experiment [1], the inhibition entry is “inactive”.

In experiment [2], `CCCCCCCCCCCCCCCNC(=O)c1ccccc1` registered an IC50 of 8.3 µM.

`CCCCCCCCCCCCCCCC(=O)OC1CCCC1` [CYCLOPENTYL PALMITATE]: the outcome in experiment [3], in experiment [5], in [6], in experiment [7], in experiment [8] and in experiment [10] was inactive. In addition, the result in experiment [11] was inactive. Besides, the result in [4] and in experiment [9] was Active. For the same molecule, the inhibition in experiment [1] was 85%. Also, the IC50 in experiment [12] was found to be 10 µM.

In experiment [2], `CCCCCCCCCCCCCCCNC(=O)CCO` had a half-inhibitory concentration (IC50) of 32 µM.

On to `CCCCCCCCCCCCCCCC(=O)NCCc1cc(OC)cc(OC)c1`, for which, in experiment [1], the inhibition entry was “inactive”.

`CCCCCCCCCCCCCCCC(=O)NCCc1ccc(OC)cc1`: the inhibition result in experiment [1] is “inactive”.

`CCCCCCCCCCCCCCCCOC(=O)c1ccc(OC)cc1`: in experiment [1], the inhibition entry is “inactive”.

Turning to `CCCCCCCCCCCCCCCCC(=O)OC1CCC1`, the inhibition entry in experiment [1] was “inactive”.

Take `CCCCCCCCCCCCCCCC(=O)NN1CCN(c2ccc(C)c(C)c2)CC1`: the inhibition result in [1] was “inactive”.

As to `CCCCCCCCCCCCCCCC(=O)Nc1ccc(OC)cc1`, the inhibition entry in experiment [1] was “inactive”.

Regarding `CCCCCCCCCCCCCCCCNC(=O)C1CCCC1`, the inhibition in experiment [1] was 8%.

As to `CCCCCCCCCCCCCCCCC(=O)OC1CCCC1`, the inhibition result in experiment [1] is “inactive”.

Take `CCCCCCCCCCCCCCC(=O)OC1CCCC1`: in [1], the inhibition worked out at 25%.

As for `CCCCCCCCCCCCCCC(=O)OC1CCCCC1`, the inhibition in experiment [1] was 28%.

For `CCCCCCCCCCCCCCCCC(=O)OC1CCCCC1`, the inhibition result in [1] is “inactive”.

`CCCCCCCCCCCCCCCC(=O)NN1CCN(c2ccc(Cl)cc2)CC1`: in [1], the inhibition entry was “inactive”.

Take `CCCCCCCCCCCCCCCC(=O)NC1CCN(Cc2ccccc2)CC1`: the inhibition result in [1] was “inactive”.

For the molecule `CCCCCCCCCCCCCCCCOC(=O)C1CCCC1`, in [1], the inhibition was 17%.

With `CCCCCCCCCCCCCCCC(=O)NN1CCN(c2cc(C)ccc2C)CC1`, the inhibition entry in [1] was “inactive”.

Consider `CCCCCCCCCCCCCCCCNC(=O)c1ccc(OC)cc1`, for which, in experiment [1], the inhibition result is “inactive”.

In the case of `CCCCCCCCCCCCCCCNC(=O)C1CCCCC1` [CYCLOHEXANECARBOXYLIC ACID PENTADECYLAMIDE], in [12], the IC50 turned out to be 17 µM.

In experiment [2], `CCCCCCCCCCCCCCCCOC(=O)CC` [HEXADECYLPROPIONATE] had a concentration for half-maximal inhibition (IC50) of 54 µM.

Turning to `CCCCCCCCCCCCCCCCNC(=O)c1ccc([N+](=O)[O-])cc1`, the inhibition in experiment [1] came out at 4%.

With `CCCCCCCCCCCCCCCC(=O)OC1CCC1`, in [1], the inhibition came to 41%.

For the molecule `CCCCCCCCCCCCCCCC(=O)NN1CCN(c2ccc(F)cc2)CC1`, the inhibition entry in experiment [1] is “inactive”.

`CCCCCCCCCCCCCCCCOC(=O)Nc1ccc(OC)cc1`: the inhibition entry in [1] is “inactive”.

Turning to `CCCCCCCCCCCCCCCC(=O)OC1CCCCC1`, in [1], the inhibition turned out to be 18%.
